Drawing on the RNAGym collection of RNA variant scans (doi:10.1002/anie.201605470), this text covers self-cleavage for 167 variants.

B1: Osa-1-4 twister ribozyme (parent)
chain: CCGCCUAACACUGCCAAUGCCGGUCCCAAGCCCGGAUAAAAGUGGAGGGGGCGG

The variants in the series derive from B1. The experiment in a line: self-cleavage, relative activity (ratio to wild type); higher = more cleavage; co-transcriptional. An outline of the steps:
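In vitro transcription at 37 °C for 2 h allowed the twister ribozyme to cleave itself as it was made. Its 54-nucleotide Oryza sativa template had been synthesised with 97 % wild-type base and 1 % of each other base at the 48 positions downstream of the cleavage site. A template-switching oligonucleotide was used for reverse transcription, followed by PCR amplification and deep sequencing. Whether reads carried upstream sequence set the cleavage status, and relative activity is the fraction cleaved normalised to wild type.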
For A17G C25A, the self-cleavage is 0.21.
The figure for A17G C25U is 0.87; for A17G C25G it is 0.13.
For the variant A17G A36U, the self-cleavage amounted to 1.01.
As for A17G A36G, the self-cleavage is 0.99.
As to A17G A36C, the self-cleavage is 0.82.
The figure for A17C C15G is 0.64.
In the case of A17C C15U it was 0.77; in that of A17C C15A, 0.7.
The figure for A17G G49C is 0.08; for A17G G49U it is 0.25.
On to A17G G49A, for which the self-cleavage was 0.26.
The figure for A17G C31G is 0.22; for A17G C31A it is 0.05.
The figure for A17G C31U is 0.9; for A17G G50C it is 0.91; for A17G G50U it is 0.99.
The figure for A17G G50A is 0.51.
Take A17C G50C: the self-cleavage was determined as 0.9.
In the case of A17C G50A it was 0.51.
The figure for A17C G50U is 0.86; for A17G C11U it is 0.68; for A17G C11A it is 0.5.
Consider A17G C11G, for which the self-cleavage came out at 0.3.
In the case of A17G C9A, the self-cleavage was determined as 0.33.
The figure for A17G C9G is 0.78; for A17G C9U it is 0.47; for A17G C20U it is 0.97.
Consider A17G C20A, for which the self-cleavage is 0.89.
In the case of A17G C20G it was 0.19; in that of A17G G13U, 0.04.
Regarding A17G G13C, the self-cleavage turned out to be 0.03.
The figure for A17G G13A is 0.23; for A17G A40G it is 0.89.
The figure for A17G A40C is 0.09; for A17G A40U it is 0.83.
With A17C A36G, the self-cleavage was found to be 0.75.
In the case of A17C A36U, the self-cleavage came to 0.66.
For A17C A36C, the self-cleavage stood at 0.21.
The figure for A17C G42C is 0.21; for A17C G42U it is 0.57.
In the case of A17C G42A it was 0.5.
The figure for A17C C33G is 0.04; for A17C C33U it is 0.16.
Take A17C C33A: the self-cleavage stood at 0.05.
In the case of A17C G54A it was 0.9.
With A17C G54U, the self-cleavage was determined as 0.91.
The figure for A17C G54C is 0.87; for A17C G47C it is 0.05.
In the case of A17C G47U it was 0.09; in that of A17C G47A, 0.07; in that of A17U C15U, 0.64.
The figure for A17U C15A is 0.62.
A17U C15G: the self-cleavage turned out to be 0.54.
The figure for A17C G22C is 0.05; for A17C G22A it is 0.21; for A17C G22U it is 0.06.
The figure for A17C G48A is 0.05; for A17C G48U it is 0.03; for A17C G48C it is 0.03.
In the case of A17G A7U, the self-cleavage came to 0.1.
The figure for A17G A7G is 0.49; for A17G A7C it is 0.08; for A17G C26G it is 0.12.
The figure for A17G C26A is 0.08; for A17G C26U it is 0.88; for A17C G44A it is 0.81.
The figure for A17C G44C is 0.72; for A17C G44U it is 0.7; for A17G A29C it is 0.07.
On to A17G A29U, for which the self-cleavage is 0.27.
The figure for A17G A29G is 0.35; for A17G G30U it is 0.05; for A17G G30C it is 0.06.
The figure for A17G G30A is 0.05; for A17C U18C it is 0.57; for A17C U18A it is 0.78.
In the case of A17C U18G it was 0.79; in that of A17C C25A, 0.04.
As for A17C C25U, the self-cleavage is 0.18.
The figure for A17C C25G is 0.03; for A17G C52A it is 0.95.
In the case of A17G C52G it was 0.9; in that of A17G C52U, 1.01; in that of A17G G51A, 0.44.
The figure for A17G G51U is 0.3.
As to A17G G51C, the self-cleavage was determined as 0.14.
On to A17C C14A, for which the self-cleavage was 0.1.
The figure for A17C C14G is 0.25.
The figure for A17C C14U is 0.64.
In the case of A17C U24C it was 0.05; in that of A17C U24A, 0.03.
As to A17C U24G, the self-cleavage is 0.02.
A17U A36G: the self-cleavage is 1.05.
The figure for A17U A36U is 1.04; for A17U A36C it is 0.79.
In the case of A17C U12G it was 0.18; in that of A17C U12A, 0.15; in that of A17C U12C, 0.08.
The figure for A17G U24G is 0.03.
As for A17G U24A, the self-cleavage worked out at 0.43.
As to A17G U24C, the self-cleavage came out at 0.36.
In the case of A17C U37A it was 0.41.
As for A17C U37C, the self-cleavage stood at 0.85.
In the case of A17C U37G it was 0.81; in that of A17U C14G, 0.25.
The figure for A17U C14U is 0.79; for A17U C14A it is 0.18.
The figure for A17G G48U is 0.12; for A17G G48A it is 0.15.
In the case of A17G G48C, the self-cleavage was determined as 0.13.
In the case of A17G G42U it was 0.21; in that of A17G G42C, 0.08; in that of A17G G42A, 0.58.
In the case of A17G A46C it was 0.1.
The figure for A17G A46U is 0.09; for A17G A46G it is 0.07.
With A17U A29U, the self-cleavage is 0.19.
For A17U A29G, the self-cleavage was 0.35.
In the case of A17U A29C it was 0.05; in that of A17G G23C, 0.08.
The figure for A17G G23U is 0.08; for A17G G23A it is 0.43.
In the case of A17C G51U it was 0.22; in that of A17C G51A, 0.32; in that of A17C G51C, 0.13.
In the case of A17G A39U, the self-cleavage was determined as 0.95.
Turning to A17G A39C, the self-cleavage was 0.91.
As to A17G A39G, the self-cleavage is 0.94.
The figure for A17G G45U is 0.17.
In the case of A17G G45A it was 0.43.
In the case of A17G G45C it was 0.07; in that of A17U A7G, 0.43; in that of A17U A7C, 0.05.
Turning to A17U A7U, the self-cleavage turned out to be 0.09.
In the case of A17C G13U it was 0.02; in that of A17C G13A, 0.04; in that of A17C G13C, 0.04.
In the case of A17G G35U it was 0.77.
Regarding A17G G35A, the self-cleavage was 0.79.
The figure for A17G G35C is 0.66; for A17C U43G it is 0.26.
In the case of A17C U43A it was 0.64; in that of A17C U43C, 0.58.
In the case of A17U C25G it was 0.1.
In the case of A17U C25U, the self-cleavage came out at 0.93.
A17U C25A: the self-cleavage was determined as 0.14.
In the case of A17G C27U it was 0.29; in that of A17G C27A, 0.35.
In the case of A17G C27G, the self-cleavage worked out at 0.13.
The figure for A17G C33U is 0.19.
With A17G C33G, the self-cleavage is 0.07.
On to A17G C33A, for which the self-cleavage came out at 0.18.
In the case of A17C A46U it was 0.05; in that of A17C A46C, 0.05.
The figure for A17C A46G is 0.05.
Take A17G A28G: the self-cleavage was 0.42.
Regarding A17G A28U, the self-cleavage stood at 0.87.
The figure for A17G A28C is 0.93.
The figure for A17G G47A is 0.46.
In the case of A17G G47U it was 0.43; in that of A17G G47C, 0.17.
On to A17C C9A, for which the self-cleavage is 0.08.
On to A17C C9U, for which the self-cleavage worked out at 0.1.
In the case of A17C C9G it was 0.12; in that of A17C G45C, 0.05.
In the case of A17C G45U it was 0.14.
